These results are taken from ChEMBL document CHEMBL4414562, “Discovery of the First in Vivo Active Inhibitors of the Soluble Epoxide Hydrolase Phosphatase Domain” (J Med Chem, 2019).

The source made the active and inactive calls. The rule behind the calls is not given here. A value given as a limit tells only on which side of the number the result lay.

What is called IC50 is the midpoint of a concentration-inhibition curve. Higher therefore signals weaker potency. Usually Cmax stands for the highest concentration seen after dosing. For orientation: Ki means a measure of affinity in units of concentration, obtained from inhibition or displacement. A lower Ki goes with a stronger hold on the target.

For data set [1], the target named is T1, Bifunctional epoxide hydrolase 2 (Mus musculus, UniProt P34914).
T1 sequence (P34914 whole entry): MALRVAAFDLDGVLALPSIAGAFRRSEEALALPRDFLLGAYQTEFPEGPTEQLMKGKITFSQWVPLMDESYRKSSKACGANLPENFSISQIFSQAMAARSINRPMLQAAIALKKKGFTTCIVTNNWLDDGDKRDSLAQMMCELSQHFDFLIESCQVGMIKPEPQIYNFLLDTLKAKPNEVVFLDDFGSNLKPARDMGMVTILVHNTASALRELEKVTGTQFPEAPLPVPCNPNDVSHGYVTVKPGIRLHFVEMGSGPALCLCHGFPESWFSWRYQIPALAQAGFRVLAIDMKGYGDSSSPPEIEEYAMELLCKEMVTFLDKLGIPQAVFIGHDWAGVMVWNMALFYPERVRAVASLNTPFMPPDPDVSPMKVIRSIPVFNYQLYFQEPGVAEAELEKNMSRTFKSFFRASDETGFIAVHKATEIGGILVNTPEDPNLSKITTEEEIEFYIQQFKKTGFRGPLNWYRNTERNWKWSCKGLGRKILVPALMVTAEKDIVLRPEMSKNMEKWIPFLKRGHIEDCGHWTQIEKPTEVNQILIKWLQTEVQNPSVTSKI
The data set is described as follows: Inhibition of phosphatase activity of full length mouse soluble epoxide hydrolase pre-incubated for 30 mins before FDP substrate addition by fluorescence based assay.

Data set [2] relates to Rattus norvegicus. Nature of the data set: Inhibition of sEH-H in Sprague-Dawley rat assessed as effect on ratio of 19,20-EpDPA […] in plasma at 30 mg/kg, po after 8 hrs by LC-MS/MS analysis. The format is functional, organism-based. An outline of the steps: (§1)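 Male Sprague-Dawley rats given a single oral dose of 30 mg/kg or vehicle (n = 3 per group). Plasma collected 8 h later. Epoxy fatty acid/diol ratios and LPA/corresponding MAG ratios quantified by LC−MS/MS.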

Data set [3] can be described thus: Cmax in Sprague-Dawley rat at 30 mg/kg, po monitored over 8 hrs by LC-MS analysis. The format is ADME, organism-based. Further details: dose 30 mg/kg, route oral. To be noted: in vivo. The essentials: (§2)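 Male Sprague-Dawley rats (n = 3) given a single oral dose of 30 mg/kg. Plasma compound concentration followed over 8 h. Cmax and half-life derived from the plasma concentration–time profile.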

For data set [4], the target named is T2, Peroxisome proliferator-activated receptor delta (Homo sapiens) (UniProt Q03181).
T2 sequence (whole entry): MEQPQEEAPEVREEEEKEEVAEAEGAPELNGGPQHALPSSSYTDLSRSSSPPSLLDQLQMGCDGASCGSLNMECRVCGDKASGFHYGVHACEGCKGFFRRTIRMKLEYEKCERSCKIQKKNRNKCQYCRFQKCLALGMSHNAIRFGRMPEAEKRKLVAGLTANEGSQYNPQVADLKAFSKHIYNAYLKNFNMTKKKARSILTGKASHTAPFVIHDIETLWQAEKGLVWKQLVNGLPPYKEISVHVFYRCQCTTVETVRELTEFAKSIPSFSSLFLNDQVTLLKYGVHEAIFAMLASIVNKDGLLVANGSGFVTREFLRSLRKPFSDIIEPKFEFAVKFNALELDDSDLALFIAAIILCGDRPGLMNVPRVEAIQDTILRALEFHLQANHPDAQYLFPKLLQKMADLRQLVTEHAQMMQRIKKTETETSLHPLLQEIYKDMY
Nature of the data set: Activation of Gal4-fused human PPARbeta/delta LBD transfected in HEK293T cells at 10 uM after 12 to 14 hrs by luciferase reporter gene assay. The format is cell-based. An outline of the steps: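 Gal4–human nuclear receptor LBD fusion (pFA-CMV-hNR-LBD) co-transfected with pFR-Luc and pRL-SV40 (Lipofectamine LTX) into HEK293T cells seeded the day before. 5 h post-transfection, compound added in Opti-MEM with 0.1% DMSO and incubated 12−14 h. Dual-Glo firefly/Renilla luciferase read. Activation expressed relative to reference agonist at 1 μM. Triplicates, ≥3 independent experiments.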
A general note: In a reporter assay the amount or activity of a reporter protein is the signal.

The species entered for data set [5] is Homo sapiens. The data set is described as follows: Induction of stabilization of hexa-His-tagged human soluble epoxide hydrolase N-terminal phosphatase domain expressed in Escherichia coli BL21(DE3) at 50 uM by differential scanning fluorimetry.
Data set [6] deals with T3, Bifunctional epoxide hydrolase 2 (Homo sapiens, UniProt P34913).
T3 sequence (P34913 whole entry): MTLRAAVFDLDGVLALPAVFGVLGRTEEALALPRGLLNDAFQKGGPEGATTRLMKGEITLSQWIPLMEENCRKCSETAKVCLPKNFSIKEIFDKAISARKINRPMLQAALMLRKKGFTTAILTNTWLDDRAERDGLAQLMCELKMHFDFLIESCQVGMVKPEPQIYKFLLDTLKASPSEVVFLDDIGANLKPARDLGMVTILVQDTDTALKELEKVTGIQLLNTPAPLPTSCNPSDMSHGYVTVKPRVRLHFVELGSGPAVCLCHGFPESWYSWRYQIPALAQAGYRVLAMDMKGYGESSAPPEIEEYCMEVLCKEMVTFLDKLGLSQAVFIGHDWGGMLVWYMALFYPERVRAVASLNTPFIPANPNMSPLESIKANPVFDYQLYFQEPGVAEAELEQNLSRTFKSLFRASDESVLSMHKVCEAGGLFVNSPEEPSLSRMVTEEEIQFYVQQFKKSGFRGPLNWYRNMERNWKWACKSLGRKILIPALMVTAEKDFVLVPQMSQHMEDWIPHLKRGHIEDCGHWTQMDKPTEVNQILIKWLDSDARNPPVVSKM
The data set is described as follows: Competitive inhibition of full length human soluble epoxide hydrolase pre-incubated for 30 mins before DiFMUP substrate addition by fluorescence based assay.

Data set [7] concerns the target T4, Bifunctional epoxide hydrolase 2 (Homo sapiens) (UniProt P34913).
T4 sequence (whole entry): T3 sequence (P34913 whole entry)
Nature of the data set: Induction of stabilization of hexa-His-tagged human soluble epoxide hydrolase C-terminal hydrolase domain expressed in Escherichia coli BL21(DE3) at 50 uM by differential scanning fluorimetry. (In general: In DSF a fluorescence change marks the thermal transition of the protein.)

The nature of data set [8]: Half life in Sprague-Dawley rat at 30 mg/kg, po monitored over 8 hrs by LC-MS analysis. To be noted: in vivo. Type of data set: ADME, organism-based. An outline of the steps: as §2
Data set [9] concerns Rattus norvegicus. Nature of the data set: Inhibition of sEH-P in Sprague-Dawley rat assessed as effect on ratio of sn1-18:1 LPA to corresponding monoacylglycerol species in plasma at 30 mg/kg, po after 8 hrs by LC-MS/MS analysis. The format is functional, organism-based. An outline of the steps:
as §1

The nature of data set [10]: Competitive inhibition of hexa-His-tagged human soluble epoxide hydrolase N-terminal phosphatase domain expressed in Escherichia coli BL21(DE3) pre-incubated for 30 mins before DiFMUP substrate addition by fluorescence based assay.
The species named for data set [11] is Homo sapiens. The data set is described as follows: Inhibition of soluble epoxide hydrolase N-terminal phosphatase domain in human PBMC assessed as reduction in MAG/LPA ratio at 30 uM incubated for 24 hrs by LC-MS/MS analysis.

As for `O=C(O)CCCc1nc(-c2ccc(Cl)c(Cl)c2)c(-c2ccccc2)o1`, the concentration for half-maximal inhibition (IC50) in data set [1] is more than 30 µM. In addition, the inhibition result in data set [2] is “inactive”. Besides, the Cmax in [3] was found to be 128 µM. In addition, the outcome in data set [4] and in data set [7] was inactive. For the same compound, the outcome in data set [5] was Active. Also, the Ki in data set [6] was determined as 4.8 µM; in data set [10], 50 nM. The compound also showed a t1/2 in data set [8] of 7 h. In addition, the inhibition entry in data set [9] and in data set [11] was “Active” each time.

The compound `O=C(O)CCc1nc(-c2ccccc2)c(-c2ccccc2)o1` [OXAPROZIN] returned an IC50 in data set [1] of 35.5 µM. For the same compound, in data set [4], the result was inactive.
